Test results taken from paper PMC5028261 (Neurochemistry international, 2016).
Where two headings read alike, the source gives them in different places.

Columns and labels:
[1] = system: CNS neurons in mixed retinal culture; details: ref Geiger et al., 2002; cited from earlier work
rat [2] = details: rat optic nerve transection; ref Almasieh et al., 2011; cited from earlier work
RGC-5 cells = format: cell-based; details: one hour, DSSA alone 22.3 ± 0.2, mean ± SEM of 3 experiments
[3] = Superoxide scavenging, xanthine/xanthine oxidase with hydroethidine fluorescence; format: biochemical; details: 1, 10, 100 μM, compared to PEG-SOD control
[4] = Cell-free disulfide reduction of DTNB; format: biochemical; details: for reduction of disulfides in cell-free assays: non-deprotected (borane-complexed) forms
[5] = Accelerated stability of solid compound by HPLC; format: physicochemical
[6] = octanol/water, room temperature
[7] = system: RGCs and retinal endothelial cells; details: ref Schlieve et al., 2006; cited from earlier work
[8] = over 72 hours, HPLC
rat [9] = details: rat experimental glaucoma; ref Almasieh et al., 2011; cited from earlier work
[10] = Superoxide detection by EPR with spin trap DEPMPO; format: biochemical; details: for reducing activity by EPR spectroscopy: converts superoxide adduct of the spin trap to hydroxyl adduct; for effect on EPR spectra of superoxide adduct of DEPMPO: xanthine/xanthine oxidase
Outline: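 Superoxide is generated from hypoxanthine (200 μM) and xanthine oxidase (0.0025 U/mL) with the spin trap DEPMPO present. A hydroxyl-adduct reference spectrum comes from a Fenton reaction: FeSO4 (100 μM), diethylenetriaminepentaacetic acid (100 μM) and H2O2 (1 mM) with DEPMPO (100 mM). Superoxide- and hydroxyl-DEPMPO adducts are recorded by EPR at room temperature, 9.85 GHz.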

rats [11] = details: ref Hampton Research, 2016, cited from earlier work
rats [12] = details: ref Swanson et al., 2005; cited from earlier work
neurons after axotomy = details: in vivo; ref Geiger et al., 2002; cited from earlier work

| Compound | neuroprotection in vivo (rat [2]) | mean cell fluorescence intensity (DSSA-1) (RGC-5 cells; 10 μM) | superoxide scavenging (2-hydroxyethidium fluorescence) [3] | reduction of disulfides in cell-free assays [4] | peak area, % of control ([5]; 40°C, 37 days) [%] | peak area, % of control ([5]; 40°C, 125 days) [%] | peak area, % of control ([5]; 60°C, 37 days) [%] | peak area, % of control ([5]; 60°C, 125 days) [%] | neuroprotection in vivo (rat [9]) | reducing activity by EPR spectroscopy [10] | effect on EPR spectra of superoxide adduct of DEPMPO [10] | further results |
| --- | --- | --- | --- | --- | --- | --- | --- | --- | --- | --- | --- | --- |
| O[C@@H](CS)[C@@H](O)CS (racemic) [DTT, dithiothreitol] |  |  |  |  |  |  |  |  |  |  |  | in vitro survival of CNS neurons [1]: can increase in vitro survival |
| [BH3-][P+](CCC(=O)OC)(c1ccccc1)c1ccccc1 [PB2, (3-propionic acid methyl ester) diphenylphosphine-borane complex] | neuroprotective | 36.6 ± 0.2 | did not appreciably scavenge superoxide | did not reduce disulfides | 100 | 86 | 100 | 14 | neuroprotective |  |  | reducing capability towards DTNB ([4]; borane removed with DABCO, pH 7, compared with DTT and TCEP): reduced disulfides more effectively than DTT or TCEP; calculated half-life ([5]; 20°C, extrapolation using the Arrhenius equation): 18 years; log Poct/wat [6]: 1.1; no toxicity up to (concentration) [7]: 100 µM; solubility in water [8]: 3.7 µM |
| COC(=O)CCP(c1ccccc1)c1ccccc1 [P2, (3-propionic acid methyl ester)diphenylphosphine] |  |  |  |  |  |  |  |  |  | strong reducing activity | did not diminish the spectra of superoxide |  |
| O=C(O)CCP(CCC(=O)O)CCC(=O)O [TCEP, tris(2-carboxyethyl)phosphine] |  |  |  |  |  |  |  |  |  |  |  | mean cell fluorescence intensity (DSSA-1) (RGC-5 cells; 1 mM): 25.6 ± 0.2; LD50 (rats [11]; i.p injection): greater than 1024 mg/kg; LD50 (rats [11]; rats dosed orally): 3500 mg/kg; neuronal death after optic nerve crush (rats [12]): prevents neuronal death; neuronal death after axotomy (neurons after axotomy): prevents neuronal death |
| COC(=O)CCP(CCC(=O)OC)c1ccccc1 [P1, bis(3-propionic acid methyl ester) phenylphosphine] |  |  |  |  |  |  |  |  |  | strong reducing activity | did not diminish the spectra of superoxide |  |
| bis(3-propionic acid methyl ester) phenylphosphine-borane complex [PB1] | neuroprotective | 26.7 ± 0.3 | did not appreciably scavenge superoxide | did not reduce disulfides | 80 | 58 | 72 | 12 | neuroprotective |  |  |  |
